From PubChem
Fh CTSL1 inh = Fasciola hepatica cathepsin L1 inhibitors, primary screen, counter-screen for PFM18AAP inhibitor project, biochemical, QFRET, fluorogenic peptide substrate; recombinant F. hepatica cathepsin L1, Z-Leu-Arg-MCA fluorescence; inhibition, % at 5.96 µM; 0.49% of 300,000 active; AID 1906, 2009;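 active = inhibition above the mean of all tested compounds plus 3 SD, set per screening campaign, cut at about 17% in these data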;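 note: 0% = plate median of test compound wells and 100% = 1 µM Z-Phe-Ala-diazomethylketone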
Apaf1 inhib = inhibitors of human Apaf-1 apoptosome, primary screen, biochemical, DEVD-Rh110 fluorescence, uHTS; reconstituted apoptosome caspase-3 activity; 0.71% of 330,000 active; inhibition, % at 20 µM; Apoptotic protease-activating factor 1 (Homo sapiens), O14727; active = inhibition of at least 40% at 20 µM;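 note: plate controls were DMSO wells for no effect and DEVD-CHO caspase inhibitor wells for full effect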
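Material: reconstituted apoptosome with Apaf-1, cytochrome c, caspase-9, procaspase-3, dATP. Technique: Rh110 fluorescence intensity. Buffer or medium: pH 7.5 Hepes buffer with CHAPS, BSA, DTT. Times: 30 min plus 50 min, RT.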
PAD4 inh = human PAD4 inhibitors, primary screen, biochemical, fluorescence polarization, 1536-well format. Protein-arginine deiminase type-4 (Homo sapiens), Q9UM07. recombinant PAD4, RCA probe fluorescence polarization. inhibition, % at 6.36 µM. 0.41% of 330,000 active. AID 485272, 2010;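 active = percent inhibition above a cutoff equal to the mean of all tested compounds plus 3 SD, cut at about 15% in these data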;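 note: 0% = PAD4 with RCA probe and DMSO and 100% = probe without PAD4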
TDP2 absorb = human TDP2 enzyme inhibitors, primary screen, biochemical, epi absorbance, recombinant enzyme | T5PNP hydrolysis, p-nitrophenol absorbance 415 nm | Tyrosyl-DNA phosphodiesterase 2 (Homo sapiens), O95551 | 0.34% of 370,000 active | AID 720702, 2013 | inhibition, % at 12.8 µM;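 active = inhibition above the mean of all tested compounds plus 3 SD, set per campaign, cut at about 25% in these data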;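 note: 0% = DMSO with enzyme and 100% = buffer with substrate but no TDP2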
Target sequence (O95551 whole entry, looked up): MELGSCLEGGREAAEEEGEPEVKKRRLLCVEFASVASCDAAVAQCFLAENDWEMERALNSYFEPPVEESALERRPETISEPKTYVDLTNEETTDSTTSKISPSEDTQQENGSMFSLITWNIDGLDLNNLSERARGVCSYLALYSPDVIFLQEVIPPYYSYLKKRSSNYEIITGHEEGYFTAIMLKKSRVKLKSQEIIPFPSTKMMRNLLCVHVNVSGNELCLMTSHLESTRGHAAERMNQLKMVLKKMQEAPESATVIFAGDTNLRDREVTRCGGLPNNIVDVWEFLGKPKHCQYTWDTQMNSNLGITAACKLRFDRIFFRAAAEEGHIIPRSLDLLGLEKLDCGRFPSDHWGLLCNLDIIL
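Read-out basis: percent inhibition. System: recombinant human TDP2. Buffer or medium: Mg2+-containing Tris-HCl buffer, pH 7.5. Repeats: single replicate. Timing: reaction 2 h, 37 °C. Benchmarks: high control without enzyme, low control DMSO plus TDP2. Probe or stimulus: 5 mM T5PNP. Doses: 12.8 µM only. Measured by: epi absorbance of p-nitrophenol freed from T5PNP by hydrolysis.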
GSTO1 counter = inhibitors of recombinant GSTO1, primary screen, counter-screen for RBBP9 inhibitor project, biochemical, fluorescence polarization; Glutathione S-transferase omega-1 (Homo sapiens), P78417; activity-based probe fluorescence polarization; inhibition, % at 5.96 µM; 1.1% of 300,000 active;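 active = inhibition above the campaign mean inhibition plus 3 SD, cut at about 35% in these data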;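 note: 0% = GSTO1-1 with DMSO and 100% = wells lacking GSTO1-1 enzyme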
TDP2 inh conf = human TDP2 enzyme inhibitors, retest, confirmation, biochemical, epi absorbance, recombinant enzyme | shares compounds with TDP2 absorb | absorbance read-out | inhibition, % at 12.8 µM | 22% of 1,100 active; in the data active = inhibition above about 25%;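 note: 0% = vehicle with enzyme and 100% = no enzyme buffer only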
Numbers without * were called inactive. In the library only some 1.8% were active in any assay of this set; here they are far more common.

For Nc1nc2c(ncn2[C@@H]2O[C@H](C(=O)N[C@@H](Cc3ccccc3)C(=O)NCc3ccc4c(c3)OCO4)[C@@H](O)[C@H]2O)c(=O)[nH]1 the results were TDP2 absorb 5.
Cc1[nH]n(-c2ccc(Cl)cc2)c(=O)c1/C=N/c1nnc(-c2ccccc2)s1 was read as Fh CTSL1 inh 1, Apaf1 inhib 28, PAD4 inh -5, TDP2 absorb 37*, GSTO1 counter 14 and TDP2 inh conf 20.
Screening Cc1ccc2nc(-c3ccc4c(c3)NC(=O)CO4)cn2c1 returned Fh CTSL1 inh 0, Apaf1 inhib -4, PAD4 inh 0, TDP2 absorb 25*, GSTO1 counter 2 and TDP2 inh conf 3.
For Cc1cccc(NC(=O)C(Cc2ccccc2)c2nn[nH]n2)c1C (stereo not given) the results were Fh CTSL1 inh 0, Apaf1 inhib 5, PAD4 inh -2, TDP2 absorb 28*, GSTO1 counter 4 and TDP2 inh conf 2.
Screening Cc1noc(C)c1S(=O)(=O)N1CCCc2nc(-c3ccc(F)cc3)ccc21 returned TDP2 absorb -8.
For CS(=O)(=O)N1CCN(c2ccc(NC(=O)C(c3ccccc3)c3ccccc3)cc2)CC1 the results were Fh CTSL1 inh 1, Apaf1 inhib 7, PAD4 inh -2, TDP2 absorb -18 and GSTO1 counter 5.
`O=C(CSc1nnc(-c2ccc(Cl)cc2)n1C1CCCCC1)NN=Cc1c(O)ccc2ccccc12` gave TDP2 absorb -2.
O=S(=O)(NC1CCSc2ccccc21)c1ccc(Cl)nc1 (stereo not given) was read as Fh CTSL1 inh -2, Apaf1 inhib 7, PAD4 inh 2, TDP2 absorb 28*, GSTO1 counter 1 and TDP2 inh conf -1.
Screening CCOP(=O)(OCC)C(NC(=O)Nc1ccc(Cl)cc1)C(N)=O (stereo not given) returned Fh CTSL1 inh 3, Apaf1 inhib -1, PAD4 inh 2, TDP2 absorb 45*, GSTO1 counter -1 and TDP2 inh conf -5.
For O=C1C(NS(=O)(=O)c2ccccc2)=C(N2CCN(c3ccc(F)cc3)CC2)C(=O)c2ccccc21 the results were Fh CTSL1 inh 5, Apaf1 inhib 18, PAD4 inh -4, TDP2 absorb 3 and GSTO1 counter 20.
`COc1cc2c(c(OC)c1)C(=O)O[C@H](C)C[C@@H]1O[C@H]1CCCCC(=O)C2` gave TDP2 absorb 2.
Screening Nn1cnnc1N/N=C/c1cccc(Cl)c1Cl returned Apaf1 inhib 3, TDP2 absorb 75* and TDP2 inh conf -3.
Screening Cc1[nH]n(-c2ccc(Br)cc2)c(=O)c1/C=N/NC(=O)c1ccccc1 returned Apaf1 inhib 16 and TDP2 absorb 7.
O=c1c(N2CCOCC2)coc2ccccc12 was read as Fh CTSL1 inh -4, Apaf1 inhib -4, PAD4 inh 1, TDP2 absorb 7 and GSTO1 counter 1.
`Cc1ccccc1C(OCC(O)CN1CCN(CCO)CC1)c1ccccc1` (stereo not given) gave Fh CTSL1 inh -4, Apaf1 inhib -3, PAD4 inh -5, TDP2 absorb 27*, GSTO1 counter 5 and TDP2 inh conf 7.
For CCCN1CCN(C(=O)c2ccc(F)c(S(=O)(=O)N3CCOCC3)c2)CC1 the results were Apaf1 inhib -7, PAD4 inh -4, TDP2 absorb 39* and TDP2 inh conf 3.
Screening CCOC(=O)c1c(C)[nH]c(C)c1S(=O)(=O)N1c2ccccc2CC1C (stereo not given) returned Fh CTSL1 inh 5, Apaf1 inhib 6, PAD4 inh 7, TDP2 absorb 55*, GSTO1 counter -1 and TDP2 inh conf 4.
